Data set [1] relates to RAW264.7. As to the kind of experiment: Anti-inflammatory activity in mouse RAW264.7 cells assessed as inhibition of LPS-induced IL6 production at 10 mM pre-incubated for 10 mins before LPS stimulation for 24 hrs by ELISA method. In kind it is functional, cell-based. The conditions noted are these: in the assay text read “pre-incubated for 30 mins” for “pre-incubated for 10 mins”. Summed up:
(§1)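 RAW 264.7 macrophages pretreated with compound for 30 min, then stimulated with LPS for 24 h. TNF-α and IL-6 in culture medium measured by ELISA and normalized to total protein. Expressed as percent of LPS group; mean ± SEM of 3 independent experiments.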

Data set [2] deals with RAW264.7. As to the kind of experiment: Anti-inflammatory activity in mouse RAW264.7 cells assessed as inhibition of LPS-induced TNFalpha production at 10 mM pre-incubated for 10 mins before LPS stimulation for 24 hrs by ELISA method. The conditions noted are these: in the assay text read “pre-incubated for 30 mins” for “pre-incubated for 10 mins”. Type of data set: functional, cell-based. In short, it runs like this: as §1

The subject of data set [3] is RAW264.7. Kind of data set: Anti-inflammatory activity in mouse RAW264.7 cells assessed as inhibition of LPS-induced IL6 production pre-incubated for 30 mins before LPS stimulation for 24 hrs by ELISA method.
For data set [4], the system named is RAW264.7. Kind of data set: Anti-inflammatory activity in mouse RAW264.7 cells assessed as inhibition of LPS-induced IL6 production pre-incubated for 10 mins before LPS stimulation for 24 hrs by ELISA method. Type of data set: functional, cell-based. To be noted: in the assay text read “pre-incubated for 30 mins” for “pre-incubated for 10 mins”. In short, it runs like this: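 RAW 264.7 macrophages pretreated for 30 min at 1, 2.5, 5 and 10 µM, then given LPS (0.5 µg/mL) for 24 h. IL-6 in medium measured by ELISA, normalized to total protein, and expressed as percent of LPS. Concentration-response used for IC50; 3 independent experiments.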

Data set [5] in a line: Toxicity against human HL7702 cells assessed as reduction in cell survival at 10 uM incubated for 24 hrs by MTT assay. Type of data set: cell-based. To be noted: l02, 24 h. Summed up:
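HL-7702 normal hepatic cells treated at 10 µM for 24 h. Viability measured by MTT.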

Data set [6] concerns Mus musculus. As to the kind of experiment: Anti-inflammatory activity in C57BL/6 mouse model of LPS-induced acute lung injury assessed as reduction in serum TNFalpha level at 20 mg/kg for 1 week dosed before LPS instillation for 6 hrs. In kind it is functional, organism-based. Summed up:
(§2)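 LPS-induced ALI in mice. Pretreatment at 20 mg/kg for one week, then intratracheal LPS (5 mg/kg). Animals killed 6 h later. BALF and serum collected and TNF-α measured in each.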

The test system of data set [7] is Mus musculus. Kind of data set: Anti-inflammatory activity in C57BL/6 mouse model of LPS-induced acute lung injury assessed as reduction in TNFalpha level in bronchoalveolar lavage fluid at 20 mg/kg for 1 week dosed before LPS instillation for 6 hrs. Type of data set: functional, organism-based. In short, it runs like this: as §2
Data set [8] concerns BEAS-2B. As to the kind of experiment: Anti-inflammatory activity in human BEAS2B cells assessed as LPS-induced TNFalpha mRNA expression incubated for 6 hrs by RT-qPCR method. Type of data set: functional, cell-based. In short, it runs like this: (§3)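 Beas-2B cells exposed to LPS (1.0 µg/mL) for 6 h, with or without compound. IL-1β, IL-6, IL-33 and TNF-α mRNA quantified by RT-qPCR. Results expressed as percent of LPS control.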

Data set [9] deals with BEAS-2B. As to the kind of experiment: Anti-inflammatory activity in human BEAS2B cells assessed as LPS-induced IL6 mRNA expression incubated for 6 hrs by RT-qPCR method. In kind it is functional, cell-based. Summed up:
as §3

The species entered for data set [10] is Mus musculus. Kind of data set: Anti-inflammatory activity in C57BL/6 mouse model of LPS-induced acute lung injury assessed as reduction in lung airspace inflammation […] by hematoxylin and eosin staining method. In kind it is functional, organism-based. Summed up: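 Lung tissue taken 6 h after tracheal LPS instillation (5 mg/kg) in mice given or not given treatment. Sections stained with hematoxylin and eosin and examined by light microscopy for inflammatory cell infiltration, interstitial edema and alveolar septal thickening.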

For data set [11], the system named is BEAS-2B. Kind of data set: Anti-inflammatory activity in human BEAS2B cells assessed as LPS-induced IL33 mRNA expression incubated for 6 hrs by RT-qPCR method. Type of data set: functional, cell-based. In short, it runs like this:
as §3

For data set [12], the system named is Mus musculus. As to the kind of experiment: Anti-inflammatory activity in C57BL/6 mouse model of LPS-induced acute lung injury assessed as reduction in lung wet/dryweight ratio at 20 mg/kg for 1 week dosed before LPS instillation for 6 hrs. Type of data set: functional, organism-based. Summed up:
(§4)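 ALI model in mice: one-week pretreatment at 20 mg/kg, then intratracheal LPS instillation (5 mg/kg). After 6 h, animals anaesthetized and killed. Lung wet/dry weight ratio determined. Total cell count and total protein concentration measured in bronchoalveolar lavage fluid.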

Data set [13] relates to BEAS-2B. Kind of data set: Anti-inflammatory activity in human BEAS2B cells assessed as LPS-induced IL-1beta mRNA expression incubated for 6 hrs by RT-qPCR method. Type of data set: functional, cell-based. Summed up: as §3
For data set [14], the system named is Mus musculus. As to the kind of experiment: Anti-inflammatory activity in C57BL/6 mouse model of LPS-induced acute lung injury assessed as reduction in lung CD68-stained macrophages level at 20 mg/kg for 1 week dosed before LPS instillation for 6 hrs by immunohistochemistry method. In kind it is functional, organism-based. Summed up:
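Lung sections from mice killed 6 h after intratracheal LPS, with or without pretreatment. Macrophages detected by immunohistochemistry for the marker CD68.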

Data set [15] deals with Mus musculus. Kind of data set: Anti-inflammatory activity in C57BL/6 mouse model of LPS-induced acute lung injury assessed as reduction in protein level in bronchoalveolar lavage fluid at 20 mg/kg for 1 week dosed before LPS instillation for 6 hrs by BCA protein assay. In kind it is functional, organism-based. In short, it runs like this: as §4
Data set [16] deals with Mus musculus. Kind of data set: Anti-inflammatory activity in C57BL/6 mouse model of LPS-induced acute lung injury assessed as reduction in total cel count at 20 mg/kg for 1 week dosed before LPS instillation for 6 hrs. Type of data set: functional, organism-based. Summed up: as §4

pIC50: −log10 of the molar value. The source made the active and inactive calls. The rule behind the calls is not given here.

Consider `COc1ccc(C(=O)/C=C/c2cc(OC)c(OC)c(OC)c2)cc1/N=C/c1cc2c(cc1Br)OCO2`, for which the inhibition result in the data set on RAW264.7 [1] is “Active”.
Consider `COc1ccc(Br)c(/C=N/c2cc(C(=O)/C=C/c3cc(OC)c(OC)c(OC)c3)ccc2OC)c1`, for which the inhibition result in the data set on RAW264.7 [1] was “Active”.
Turning to `COc1ccc(C(=O)/C=C/c2ccc(C(F)(F)F)cc2)cc1/N=C/c1cccc(OC)c1O`, the inhibition result in the data set with RAW264.7 [1] and with RAW264.7 [2] was “Active” in each case.
In the case of `COc1ccc(C(=O)/C=C/c2cc(OC)c(OC)c(OC)c2)cc1/N=C/c1ccccc1O`, in the data set on RAW264.7 [3], the IC50 came to 3.6 µM. Besides, the inhibition entry with RAW264.7 [1] was “Active”. Also, the inhibition result in the data set on RAW264.7 [4] was “Dose-dependent effect”. For the same compound, the Activity entry in [5] was “Non-toxic”.
Consider `COc1ccc(C(=O)/C=C/c2cc(OC)c(OC)c(OC)c2)cc1/N=C/c1ccccc1Br`, for which the IC50 with RAW264.7 [3] was found to be 4.8 µM. Besides, the inhibition result in the data set on RAW264.7 [1] and in the data set with RAW264.7 [2] was “Active” in each case. For the same compound, in the data set with RAW264.7 [4], the inhibition entry is “Dose-dependent effect”. The Activity entry in data set [5] is recorded as “Non-toxic”.
Consider `COc1ccc(C(=O)/C=C/c2cc(OC)c(OC)c(OC)c2)cc1/N=C/c1cccc(OC)c1O`, for which, in the data set on RAW264.7 [1], the inhibition result was “Active”. For the same compound, in the data set on RAW264.7 [4], the pIC50 was 5.55 and the inhibition entry was “Dose-dependent effect”. The Activity entry in data set [5] is listed as “Non-toxic”. Further, the inhibition result in the data set on RAW264.7 [2] is “Active”.
Turning to `COc1ccc(C(=O)/C=C/c2ccc(Br)cc2)cc1/N=C/c1cccc(OC)c1O`, the inhibition result in the data set on RAW264.7 [1] and in the data set on RAW264.7 [2] was “Active” each time.
On to `COc1ccc(C(=O)/C=C/c2cccc(Br)c2)cc1/N=C/c1cccc(OC)c1O`, for which the inhibition result in the data set with RAW264.7 [1] and in the data set on RAW264.7 [2] was “Active” throughout.
Regarding `COc1ccc(C(=O)/C=C/c2cc(OC)c(OC)c(OC)c2)cc1/N=C/c1cccc(O)c1O`, the inhibition entry in the data set on Mus musculus [6], in the data set on Mus musculus [7], in the data set with BEAS-2B [8], in the data set on BEAS-2B [9], in the data set on RAW264.7 [1] and in the data set listed under Mus musculus [10] was “Active” each time. Also, the inhibition result in the data set on BEAS-2B [11], with Mus musculus [12], in the data set with BEAS-2B [13], in the data set with Mus musculus [14], with Mus musculus [15] and in the data set on Mus musculus [16] was “Active” throughout. The inhibition result in the data set on RAW264.7 [2] is “Active”. In addition, in the data set on RAW264.7 [3], the IC50 was determined as 1.8 µM. For the same compound, the inhibition result in the data set on RAW264.7 [4] is “Dose-dependent effect”. In addition, the Activity result in data set [5] is recorded as “Non-toxic”.
Take `COc1ccc(C(=O)/C=C/c2ccccc2C(F)(F)F)cc1/N=C/c1cccc(OC)c1O`: the inhibition result with RAW264.7 [1] and in the data set with RAW264.7 [2] was “Active” throughout.
With `COc1ccc(C(=O)/C=C/c2ccccc2Br)cc1/N=C/c1cccc(OC)c1O`, the inhibition entry in the data set on RAW264.7 [1] and with RAW264.7 [2] was “Active” in each case.
As to `COc1ccc(C(=O)/C=C/c2cc(OC)c(OC)c(OC)c2)cc1/N=C/c1ccc(O)c(Br)c1`, in the data set with RAW264.7 [3], the IC50 was 3.6 µM. Besides, the inhibition entry in the data set with RAW264.7 [1] and with RAW264.7 [2] was “Active” throughout. The inhibition result with RAW264.7 [4] was “Dose-dependent effect”. In data set [5], the Activity result is recorded as “Non-toxic”.
Take `COc1cc(OC)c(/C=C/C(=O)c2ccc(OC)c(/N=C/c3cccc(OC)c3O)c2)c(OC)c1`: the inhibition entry in the data set on RAW264.7 [1] was “Active”.
Consider `Oc1ccc(/C=C/c2cc(O)cc(O)c2)cc1`, for which the inhibition entry with Mus musculus [6], with RAW264.7 [1], with Mus musculus [14] and with RAW264.7 [2] was “Active” each time.
Take `COc1ccc(C(=O)/C=C/c2cc(OC)c(OC)c(OC)c2)cc1/N=C/c1ccc(Cl)cc1Cl`: the inhibition entry with RAW264.7 [1] is “Active”.
On the same count and under the same terms, as for `COc1ccc(C(=O)/C=C/c2ccc(OC)c(OC)c2)cc1/N=C/c1cccc(OC)c1O`, the entry is “Active”; as for `COc1ccc(C(=O)/C=C/c2cc(OC)c(OC)c(OC)c2)cc1/N=C/c1ccc(O)cc1O`, “Active”.
As for `COc1ccccc1/C=C/C(=O)c1ccc(OC)c(/N=C/c2cccc(OC)c2O)c1`, the inhibition result in the data set on RAW264.7 [1] and in the data set with RAW264.7 [2] was “Active” throughout.
Consider `COc1ccc(C(=O)/C=C/c2ccc3ccccc3c2)cc1/N=C/c1cccc(OC)c1O`, for which the inhibition entry with RAW264.7 [1] was “Active”.
As to `CCN(CC)c1ccc(/C=N/c2cc(C(=O)/C=C/c3cc(OC)c(OC)c(OC)c3)ccc2OC)c(O)c1`, the inhibition entry with RAW264.7 [1] is “Active”.

(Values after ChEMBL document CHEMBL3596136, “Design, synthesis and biological evaluation of paralleled Aza resveratrol-chalcone compounds as potential anti-inflammatory agents for the treatment of acute lung injury” (Bioorg Med Chem Lett, 2015).)
